Laboratory results from ChEMBL document CHEMBL5257040, “Discovery of VU2957 (Valiglurax): An mGlu4 Positive Allosteric Modulator Evaluated as a Preclinical Candidate for the Treatment of Parkinson's Disease” (ACS Med Chem Lett, 2019).
Activity calls are given as the source filed them. The calls are words filed in the database; no cut-off is given here.

Experiments:
[1] = Genotoxicity in Salmonella typhimurium […] in presence of S9 fraction by Ames test; type: toxicity, subcellular; details: salmonella enterica subsp. enterica serovar typhimurium
Summary of the method: (§1)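 Ames bacterial reverse mutation test in strains TA98 and […], run with and without S9 metabolic activation.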

[2] = AUC in Sprague-Dawley rat at 3 mg/kg, po administered as spray-dried dispersion formulation and measured after 24 hrs by LC-MS/MS analysis; type: ADME, organism-based; design: dose 3 mg/kg, time 24 hrs, route po; details: in vivo
Summary of the method: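 Rats were dosed orally at 3, 10 and 30 mg/kg with a spray-dried dispersion of the free base and HPMCP-HP55 polymer (25%/75%), in 30% Dexolve. Total plasma Cmax and AUC were measured, N = 3.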

Rattus norvegicus [3] = assay: Reversal of haloperidol-induced catalepsy Sprague-Dawley rat model at 0.3 to 30 mg/kg,po; type: functional, organism-based; details: dose 0.3-30 mg/kg
Summary of the method: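 Sprague-Dawley rats received haloperidol 1.5 mg/kg i.p. to induce catalepsy, with the compound dosed orally at 0.3–30 mg/kg. Groups were 8–10 rats and compared with vehicle + haloperidol (p < 0.05). MED = lowest oral dose giving significant reversal.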

[4] = biological target: Metabotropic glutamate receptor 6 (Homo sapiens, UniProt O15303); assay: Positive allosteric modulator activity at human mGlu6 in human HEK cells co-expressing […] assessed as increase in by thallium flux preincubated for 2.5 mins followed by gluatamate addition by thallium flux assay; type: cell-based
Chain of Metabotropic glutamate receptor 6 (O15303 whole entry): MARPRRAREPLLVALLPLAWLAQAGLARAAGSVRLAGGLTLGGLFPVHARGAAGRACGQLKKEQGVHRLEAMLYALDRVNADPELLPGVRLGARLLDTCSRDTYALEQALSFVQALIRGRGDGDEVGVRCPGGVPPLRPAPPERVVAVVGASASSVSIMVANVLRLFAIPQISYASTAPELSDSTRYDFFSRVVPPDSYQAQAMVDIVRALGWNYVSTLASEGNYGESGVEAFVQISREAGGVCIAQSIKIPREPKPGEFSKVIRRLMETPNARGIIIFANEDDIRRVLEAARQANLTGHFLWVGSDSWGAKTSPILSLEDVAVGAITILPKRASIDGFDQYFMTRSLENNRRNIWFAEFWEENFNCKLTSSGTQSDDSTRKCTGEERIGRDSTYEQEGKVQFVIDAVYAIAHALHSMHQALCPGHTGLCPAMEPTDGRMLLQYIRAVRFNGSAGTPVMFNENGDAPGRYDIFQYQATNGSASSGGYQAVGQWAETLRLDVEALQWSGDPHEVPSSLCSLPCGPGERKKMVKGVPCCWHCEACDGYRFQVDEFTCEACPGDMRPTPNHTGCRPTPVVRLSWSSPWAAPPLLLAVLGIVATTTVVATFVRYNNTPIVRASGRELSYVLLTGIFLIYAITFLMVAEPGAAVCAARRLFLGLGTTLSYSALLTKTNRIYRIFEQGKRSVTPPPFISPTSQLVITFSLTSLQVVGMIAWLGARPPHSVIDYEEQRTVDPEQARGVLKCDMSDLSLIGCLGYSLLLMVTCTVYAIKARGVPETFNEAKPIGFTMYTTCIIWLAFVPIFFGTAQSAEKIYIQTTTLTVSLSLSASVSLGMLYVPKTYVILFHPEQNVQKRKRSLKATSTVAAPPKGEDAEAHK

[5] = Tmax in CD-1 mouse plasma at 3 mg/kg, po and measured upto 24 hrs by LC-MS/MS analysis; type: ADME, organism-based
Summary of the method: (§2)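 Single-dose iv and oral PK in separate arms: mouse 1 mg/kg iv / 3 mg/kg po, SD rat 0.2/3, beagle 0.5/3, cynomolgus 0.2/3 mg/kg. Plasma parameters (Vss, Tmax, F) are means of two to three animals per species.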

[6] = Volume of distribution at steady state in Cynomolgus monkey at 0.2 mg/kg, iv and measured upto 24 hrs by LC-MS/MS analysis; type: ADME, organism-based, Macaca fascicularis; details: in vivo, read-out: Vdss; summary of the method: as §2
[7] = Clearance in CD-1 mouse plasma at 1 mg/kg, iv and measured upto 24 hrs by LC-MS/MS analysis; type: ADME, organism-based
Summary of the method: (§3)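 Single intravenous doses: mouse 1 mg/kg, SD rat 0.2 mg/kg, beagle dog 0.5 mg/kg, cynomolgus monkey 0.2 mg/kg. Plasma clearance, Vss and elimination half-life came from the plasma profiles. Values are means of two to three animals.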

[8] = Protein binding in cynomolgus monkey plasma assessed as fraction unbound incubated for 4 hrs by equilibrium dialysis based LC/MS/MS analysis; type: ADME, cell-free, Macaca fascicularis
[9] = AUC (0 to infinity) in CD-1 mouse plasma at 3 mg/kg, po and measured upto 24 hrs by LC-MS/MS analysis; type: ADME, organism-based; design: dose 3 mg/kg, time < 24 hrs, route po
Summary of the method: (§4)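 Single oral 3 mg/kg dose in mouse, SD rat, beagle dog and cynomolgus monkey. Total plasma exposure after the oral dose gave Cmax, Tmax, AUC0-inf and F. Values are means of two to three animals.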

[10] = AUC (0 to infinity) in Cynomolgus monkey at 3 mg/kg, po and measured upto 24 hrs by LC-MS/MS analysis; type: ADME, organism-based, Macaca fascicularis; design: time < 24 hrs, dose 3 mg/kg, route po; details: in vivo; summary of the method: as §4
[11] = Genotoxicity in Salmonella typhimurium TA98 by Ames test; type: toxicity; details: salmonella enterica subsp. enterica serovar typhimurium; summary of the method: as §1
Cytochrome P450 3A4 [12] = biological target: T1, Cytochrome P450 3A4 (Homo sapiens, UniProt P08684); assay: Induction of CYP3A4 in human hepatocytes; type: ADME, cell-based
T1 sequence (P08684 whole entry): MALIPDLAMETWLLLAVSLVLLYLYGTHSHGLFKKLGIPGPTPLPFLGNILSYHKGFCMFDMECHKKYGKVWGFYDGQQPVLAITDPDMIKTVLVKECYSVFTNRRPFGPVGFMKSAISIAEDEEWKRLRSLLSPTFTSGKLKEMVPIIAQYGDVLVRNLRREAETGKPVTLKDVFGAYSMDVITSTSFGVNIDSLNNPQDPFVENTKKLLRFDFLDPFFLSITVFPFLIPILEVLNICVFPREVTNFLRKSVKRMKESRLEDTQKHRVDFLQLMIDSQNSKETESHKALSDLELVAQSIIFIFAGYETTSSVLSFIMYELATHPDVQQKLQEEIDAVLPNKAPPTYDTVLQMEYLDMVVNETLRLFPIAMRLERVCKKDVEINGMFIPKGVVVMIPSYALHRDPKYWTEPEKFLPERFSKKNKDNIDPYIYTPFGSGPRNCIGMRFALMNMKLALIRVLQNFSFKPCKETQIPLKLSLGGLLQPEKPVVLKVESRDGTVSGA
Summary of the method: (§5)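 CYP1A2, 2B6 and 3A4 induction measured in human hepatocytes.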

[13] = AUC (0 to infinity) in Sprague-Dawley rat at 3 mg/kg, po and measured upto 24 hrs by LC-MS/MS analysis; type: ADME, organism-based; design: time < 24 hrs, dose 3 mg/kg, route po; details: in vivo; summary of the method: as §4
Cytochrome P450 1A2 = Cytochrome P450 1A2 (Homo sapiens, UniProt P05177); assay: Inhibition of CYP1A2 in human liver microsomes using […] as substrate preincubated for 15 mins followed by NADPH addition and measured after 8 mins by LC/MS/MS analysis; type: ADME, Microsome
Chain of Cytochrome P450 1A2 (P05177 whole entry): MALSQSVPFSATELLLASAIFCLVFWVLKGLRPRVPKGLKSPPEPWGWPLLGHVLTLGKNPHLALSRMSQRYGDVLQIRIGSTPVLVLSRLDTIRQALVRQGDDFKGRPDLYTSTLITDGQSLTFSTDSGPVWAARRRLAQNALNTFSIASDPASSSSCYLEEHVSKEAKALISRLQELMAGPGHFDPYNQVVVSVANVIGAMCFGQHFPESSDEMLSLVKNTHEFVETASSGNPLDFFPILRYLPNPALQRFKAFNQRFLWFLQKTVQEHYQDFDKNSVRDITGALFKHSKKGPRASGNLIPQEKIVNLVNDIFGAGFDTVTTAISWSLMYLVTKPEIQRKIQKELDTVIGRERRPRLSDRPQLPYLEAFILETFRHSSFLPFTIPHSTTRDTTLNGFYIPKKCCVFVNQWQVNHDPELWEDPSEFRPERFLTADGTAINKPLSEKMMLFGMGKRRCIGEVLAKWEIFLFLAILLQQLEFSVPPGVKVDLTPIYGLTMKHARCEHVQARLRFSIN

[14] = Solubility of compound in FaSSIF; type: ADME
[15] = biological target: Metabotropic glutamate receptor 4 (Rattus norvegicus) (UniProt P31423); assay: Positive allosteric modulator activity at rat mGlu4 in human HEK cells co-expressing […] assessed as maximum increase in by thallium flux preincubated for 2.5 mins followed by gluatamate addition and measured for 2 mins by thallium flux assay; type: cell-based; details: filed as positive allosteric modulator, time 4.5 min
Chain of Metabotropic glutamate receptor 4 (Rattus norvegicus) (P31423 whole entry): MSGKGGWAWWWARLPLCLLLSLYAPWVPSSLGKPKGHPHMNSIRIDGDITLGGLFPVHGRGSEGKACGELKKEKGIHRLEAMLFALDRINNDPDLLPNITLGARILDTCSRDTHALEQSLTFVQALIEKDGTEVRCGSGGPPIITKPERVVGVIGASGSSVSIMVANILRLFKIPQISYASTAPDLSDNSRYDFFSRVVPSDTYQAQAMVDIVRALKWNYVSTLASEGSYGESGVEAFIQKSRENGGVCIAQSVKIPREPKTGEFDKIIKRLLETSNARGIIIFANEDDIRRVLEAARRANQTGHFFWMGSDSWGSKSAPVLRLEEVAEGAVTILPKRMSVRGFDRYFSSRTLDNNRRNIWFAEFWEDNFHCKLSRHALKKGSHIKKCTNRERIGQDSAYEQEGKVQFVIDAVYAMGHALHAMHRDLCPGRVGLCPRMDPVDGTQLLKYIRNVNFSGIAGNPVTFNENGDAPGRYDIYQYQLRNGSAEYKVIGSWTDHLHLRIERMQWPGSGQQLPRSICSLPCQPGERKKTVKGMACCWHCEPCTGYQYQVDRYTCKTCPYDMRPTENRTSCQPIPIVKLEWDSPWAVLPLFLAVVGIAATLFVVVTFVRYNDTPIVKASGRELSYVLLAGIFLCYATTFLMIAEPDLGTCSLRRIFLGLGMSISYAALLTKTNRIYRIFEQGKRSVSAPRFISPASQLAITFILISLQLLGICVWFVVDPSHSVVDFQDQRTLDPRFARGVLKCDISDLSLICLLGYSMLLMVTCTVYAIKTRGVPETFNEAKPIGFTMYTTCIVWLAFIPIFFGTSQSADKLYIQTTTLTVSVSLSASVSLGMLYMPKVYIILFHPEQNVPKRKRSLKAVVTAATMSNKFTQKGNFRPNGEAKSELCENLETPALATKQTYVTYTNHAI

[16] = Lipophilicity, logP of the compound; type: physicochemical; details: octanol/water
[17] = Protein binding in rat plasma assessed as fraction unbound incubated for 4 hrs by equilibrium dialysis based LC/MS/MS analysis; type: ADME, cell-free
[18] = Tmax in Cynomolgus monkey at 3 mg/kg, po and measured upto 24 hrs by LC-MS/MS analysis; type: ADME, organism-based, Macaca fascicularis; details: in vivo; summary of the method: as §2
[19] = biological target: Amine oxidase [flavin-containing] A (Homo sapiens, UniProt P21397); assay: Binding affinity to MAO-A (unknown origin)
Chain of Amine oxidase [flavin-containing] A (P21397 whole entry): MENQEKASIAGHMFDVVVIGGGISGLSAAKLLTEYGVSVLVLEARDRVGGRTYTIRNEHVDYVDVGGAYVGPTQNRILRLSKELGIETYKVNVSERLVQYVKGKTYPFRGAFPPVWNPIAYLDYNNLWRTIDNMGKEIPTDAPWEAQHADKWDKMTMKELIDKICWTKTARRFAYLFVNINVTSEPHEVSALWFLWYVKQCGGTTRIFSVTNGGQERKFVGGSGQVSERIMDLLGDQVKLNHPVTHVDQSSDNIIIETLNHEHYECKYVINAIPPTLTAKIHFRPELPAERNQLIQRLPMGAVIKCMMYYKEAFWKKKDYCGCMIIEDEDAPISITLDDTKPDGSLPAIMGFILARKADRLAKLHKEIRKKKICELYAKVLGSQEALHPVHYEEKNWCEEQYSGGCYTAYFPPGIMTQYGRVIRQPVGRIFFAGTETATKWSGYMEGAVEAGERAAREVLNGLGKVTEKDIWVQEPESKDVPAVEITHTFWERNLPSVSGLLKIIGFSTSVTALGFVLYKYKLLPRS

[20] = biological target: Amine oxidase [flavin-containing] B (Homo sapiens, UniProt P27338); assay: Binding affinity to MAO-B (unknown origin)
Chain of Amine oxidase [flavin-containing] B (P27338 whole entry): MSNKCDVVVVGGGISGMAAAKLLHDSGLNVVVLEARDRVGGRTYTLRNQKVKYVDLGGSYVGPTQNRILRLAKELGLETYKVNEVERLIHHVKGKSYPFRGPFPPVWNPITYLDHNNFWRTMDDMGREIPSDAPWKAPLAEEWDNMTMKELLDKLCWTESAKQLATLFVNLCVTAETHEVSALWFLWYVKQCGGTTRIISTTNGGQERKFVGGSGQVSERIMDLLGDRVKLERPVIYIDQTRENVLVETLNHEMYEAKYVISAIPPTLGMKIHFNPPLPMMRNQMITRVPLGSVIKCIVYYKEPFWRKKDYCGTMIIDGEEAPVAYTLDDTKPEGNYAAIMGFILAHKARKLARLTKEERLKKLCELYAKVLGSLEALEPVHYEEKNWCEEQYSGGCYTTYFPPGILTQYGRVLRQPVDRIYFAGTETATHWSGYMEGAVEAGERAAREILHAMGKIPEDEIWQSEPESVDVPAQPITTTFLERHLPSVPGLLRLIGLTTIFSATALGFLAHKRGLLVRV

[21] = biological target: Nuclear receptor subfamily 1 group I member 2 (Rattus norvegicus, UniProt Q9R1A7); assay: Activation of rat PXR
Chain of Nuclear receptor subfamily 1 group I member 2 (Q9R1A7 whole entry): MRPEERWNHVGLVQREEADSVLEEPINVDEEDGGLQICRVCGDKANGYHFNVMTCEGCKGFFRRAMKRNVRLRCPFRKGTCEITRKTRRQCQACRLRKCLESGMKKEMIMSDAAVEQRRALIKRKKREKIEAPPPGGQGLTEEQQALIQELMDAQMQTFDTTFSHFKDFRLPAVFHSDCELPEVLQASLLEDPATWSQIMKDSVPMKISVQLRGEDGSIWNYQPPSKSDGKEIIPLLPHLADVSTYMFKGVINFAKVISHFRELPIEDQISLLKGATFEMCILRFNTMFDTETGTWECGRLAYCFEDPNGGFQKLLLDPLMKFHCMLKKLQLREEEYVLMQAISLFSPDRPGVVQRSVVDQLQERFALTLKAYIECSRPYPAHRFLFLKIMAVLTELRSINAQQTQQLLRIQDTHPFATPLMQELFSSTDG

[22] = Clearance in Sprague-Dawley rat plasma at 0.2 mg/kg, iv and measured upto 24 hrs by LC-MS/MS analysis; type: ADME, organism-based; summary of the method: as §3
[23] = Protein binding in mouse plasma assessed as fraction unbound incubated for 4 hrs by equilibrium dialysis based LC/MS/MS analysis; type: ADME, cell-free
[24] = Volume of distribution at steady state in Sprague-Dawley rat at 0.2 mg/kg, iv and measured upto 24 hrs by LC-MS/MS analysis; type: ADME, organism-based; details: in vivo, read-out: Vdss; summary of the method: as §2
Kv4.3/KChIP2 = Kv4.3/KChIP2 (Homo sapiens, UniProt Q9NS61+Q9UK17); assay: Inhibition of Kv4.3/KChIP2 (unknown origin) at 10 uM; type: toxicity
Summary of the method: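 Cardiac ion channel electrophysiology (functional EP) panel, with percent inhibition measured at 10 μM.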

Cytochrome P450 3A4 [25] = biological target: T1, Cytochrome P450 3A4; assay: Inhibition of CYP3A4 in human liver microsomes using midazolam as substrate preincubated for 15 mins followed by NADPH addition and measured after 8 mins by LC/MS/MS analysis; type: ADME, Microsome
[26] = Oral bioavailability in Cynomolgus monkey at 3 mg/kg administered as spray-dried dispersion formulation and measured upto 24 hrs by LC-MS/MS analysis; type: ADME, organism-based, Macaca fascicularis; details: in vivo
Summary of the method: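 Cynomolgus oral dosing used a spray-dried dispersion of the compound with HPMCP-HP55 polymer at a 25%/75% drug-to-polymer ratio. Oral bioavailability (%F) was determined from plasma exposure.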

[27] = Unbound brain-to-plasma concentration ratio in Sprague-Dawley rat at 0.2 mg/kg, iv and measured upto 24 hrs by LC-MS/MS analysis; type: ADME, organism-based; details: read-out: K(p,uu,brain)
Rattus norvegicus [28] = assay: Reversal of haloperidol-induced catalepsy Sprague-Dawley rat model at 0.3 to 30 mg/kg,po and measured upto 6 hrs; type: functional, organism-based; details: dose 0.3-30 mg/kg
Summary of the method: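 Time course in the haloperidol (1.5 mg/kg i.p.) catalepsy model in rats after a single 30 mg/kg oral dose, followed for up to 6 h. Satellite rats dosed in parallel gave plasma and CSF exposures.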

P-gp (ABCB1) = P-gp (ABCB1) (Homo sapiens, UniProt P08183); assay: Substrate activity at human P-gp assessed as apparent permeability; type: ADME; details: not told
[29] = Tmax in Sprague-Dawley rat at 3 mg/kg, po and measured upto 24 hrs by LC-MS/MS analysis; type: ADME, organism-based; details: in vivo; summary of the method: as §2
Cytochrome P450 2B6 = Cytochrome P450 2B6 (Homo sapiens, UniProt P20813); assay: Induction of CYP2B6 in human hepatocytes; type: ADME, cell-based; summary of the method: as §5
Chain of Cytochrome P450 2B6 (P20813 whole entry): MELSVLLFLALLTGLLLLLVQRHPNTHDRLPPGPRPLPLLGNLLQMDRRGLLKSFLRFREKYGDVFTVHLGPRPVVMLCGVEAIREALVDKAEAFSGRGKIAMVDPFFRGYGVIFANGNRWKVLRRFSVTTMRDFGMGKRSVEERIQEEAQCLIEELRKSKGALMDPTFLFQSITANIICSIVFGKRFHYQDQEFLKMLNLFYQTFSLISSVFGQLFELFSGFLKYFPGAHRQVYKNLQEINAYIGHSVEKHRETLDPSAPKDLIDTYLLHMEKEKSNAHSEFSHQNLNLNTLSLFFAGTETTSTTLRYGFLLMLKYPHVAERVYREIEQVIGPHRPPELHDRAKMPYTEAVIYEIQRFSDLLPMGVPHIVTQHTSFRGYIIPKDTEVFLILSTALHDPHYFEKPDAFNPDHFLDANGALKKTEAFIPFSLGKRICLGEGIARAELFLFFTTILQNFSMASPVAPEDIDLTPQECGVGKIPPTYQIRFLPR

AUC at 24 h [2]: 5.92 µM·h
EC50 [4]: > 10 µM
Tmax [5]: 0.42 h
Vd [6]: 3.2 L/kg
clearance [7]: 78.3 mL/min/kg
fraction unbound at 4 h [8]: 0.016
AUC(0-inf) [9]: 1.55 µM·h
AUC(0-inf) [10]: 2.81 µM·h
Activity (Cytochrome P450 3A4 [12]): Not Active
AUC(0-inf) [13]: 9.66 µM·h
IC50 (Cytochrome P450 1A2): 1.5 µM
solubility [14]: < 5 µg/mL
Emax [15]: 132%
logP [16]: 3.78
fraction unbound at 4 h [17]: 0.01
Tmax [18]: 6 h
EC50 [19]: > 30 µM
EC50 [20]: > 30 µM
Activity [21]: Not Active
clearance [22]: 37.7 mL/min/kg
fraction unbound at 4 h [23]: 0.015
Vd [24]: 3 L/kg
IC50 (Cytochrome P450 3A4 [25]): > 30 µM
bioavailability [26]: 58%
Kp uu at 24 h [27]: 0.09
Papp (P-gp (ABCB1)): 8 ×10⁻⁶ cm/s
Tmax [29]: 2 h
Activity (Cytochrome P450 2B6): Not Active
Structure (SMILES): FC(F)(F)c1nccc2cc(Nc3n[nH]c4ncccc34)ccc12
Activity [1]: Non-Toxic
Activity (Rattus norvegicus [3]): Dose-Dependent Effect
Activity [11]: Non-Toxic
inhibition at 10 µM (Kv4.3/KChIP2): < 50%
Activity (Rattus norvegicus [28]): Active
